{"source": "ChEMBL document CHEMBL1156469", "about": "(2007)", "key": {"[1]": {"test_system": "Osteoblast", "assay": "Effect on transforming growth factor beta 3 gene expression in rat primary osteoblast cells assessed as expression ratio of treated to untreated control by microarray analysis", "format": "functional", "outline": "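Resveratrol-treated and vehicle-treated primary osteoblasts were profiled on a mouse osteogenesis-focused cDNA array (GEArray Q series) built to track gene expression during osteogenic differentiation. Each gene's signal in treated cells was expressed as a ratio to untreated control.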"}, "[2]": {"target": "Forkhead box protein O3 (Homo sapiens) (UniProt O43524)", "sequence (O43524 whole entry)": "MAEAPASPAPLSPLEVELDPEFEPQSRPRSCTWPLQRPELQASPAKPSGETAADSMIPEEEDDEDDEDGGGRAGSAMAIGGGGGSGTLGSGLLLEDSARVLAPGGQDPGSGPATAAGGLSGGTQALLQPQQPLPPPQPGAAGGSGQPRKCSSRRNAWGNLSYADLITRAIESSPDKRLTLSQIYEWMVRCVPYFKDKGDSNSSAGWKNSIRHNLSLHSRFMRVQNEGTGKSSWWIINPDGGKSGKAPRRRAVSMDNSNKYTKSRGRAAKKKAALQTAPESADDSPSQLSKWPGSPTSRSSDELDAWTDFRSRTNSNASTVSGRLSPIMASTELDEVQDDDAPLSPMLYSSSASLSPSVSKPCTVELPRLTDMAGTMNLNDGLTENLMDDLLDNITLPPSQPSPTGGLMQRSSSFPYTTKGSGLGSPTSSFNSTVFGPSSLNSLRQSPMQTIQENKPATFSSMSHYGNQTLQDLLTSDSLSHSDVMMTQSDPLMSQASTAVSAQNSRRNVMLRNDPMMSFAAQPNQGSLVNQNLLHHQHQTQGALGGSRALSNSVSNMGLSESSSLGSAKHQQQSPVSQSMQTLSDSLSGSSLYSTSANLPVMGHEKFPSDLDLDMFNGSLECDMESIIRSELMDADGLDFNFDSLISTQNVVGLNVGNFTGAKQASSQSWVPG", "assay": "Reversal of induction of FOXO3a activity in human MDA-MB-231 cells transfected with FOXO3a-specific small interfering RNA", "format": "cell-based"}, "[3]": {"target": "T1, Estrogen receptor (Mus musculus) (UniProt P19785)", "T1 sequence (whole entry)": "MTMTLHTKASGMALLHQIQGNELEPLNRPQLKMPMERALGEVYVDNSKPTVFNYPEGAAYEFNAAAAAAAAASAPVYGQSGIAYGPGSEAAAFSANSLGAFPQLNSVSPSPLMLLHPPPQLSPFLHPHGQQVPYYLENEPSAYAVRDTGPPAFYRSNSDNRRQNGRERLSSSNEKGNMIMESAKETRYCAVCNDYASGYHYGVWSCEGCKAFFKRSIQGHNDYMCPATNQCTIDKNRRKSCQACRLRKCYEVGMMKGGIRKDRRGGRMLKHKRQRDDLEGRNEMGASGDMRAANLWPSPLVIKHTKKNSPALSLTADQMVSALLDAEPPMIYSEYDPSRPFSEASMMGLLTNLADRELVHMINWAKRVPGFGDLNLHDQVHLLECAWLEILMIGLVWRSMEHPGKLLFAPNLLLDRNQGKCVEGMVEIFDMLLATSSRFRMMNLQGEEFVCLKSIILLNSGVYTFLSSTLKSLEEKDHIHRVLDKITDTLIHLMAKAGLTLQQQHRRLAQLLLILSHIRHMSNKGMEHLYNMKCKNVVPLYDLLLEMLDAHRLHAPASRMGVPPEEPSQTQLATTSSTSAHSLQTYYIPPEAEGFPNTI", "assay": "Reversal of increase in DNA-binding activity of ERalpha in nuclear extracts of mouse MC3T3-E1 cells transfected with dominant-negative mutant Src expression vector by electrophoretic mobility shift assays", "format": "cell-based", "outline": "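Nuclear extracts of MC3T3-E1 cells. ER-binding probe [α-32P]dCTP end-labeled, 20-min binding at room temperature, 5-fold unlabeled competitor where used. Complexes resolved on 5% nondenaturing PAGE in Tris-borate-EDTA pH 8.3, then autoradiography.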"}, "[4]": {"test_system": "MDA-MB-231", "assay": "Decrease in Akt activation in human MDA-MB-231 cells expressing FOXO3a-specific small interfering RNA xenografted in nude mice at 10 mg/kg for 2 days", "format": "functional, organism-based", "design": "dose 10 mg/kg", "outline": "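MDA-MB-231 cells were cotransfected with FOXO3a siRNA (pSuper) and pcDNA3 at a 10:1 ratio. Stable pools were selected in 800 μg/ml G418 for 4 weeks, and control siRNA pools were made the same way. […] Akt phosphorylation was then assessed in the primary tumors.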"}, "[5]": {"test_system": "MDA-MB-231", "assay": "Reduction in anchorage-independent colony formation of human MDA-MB-231 cells at 1 uM by soft agar colony forming assay", "format": "functional, cell-based", "outline": "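Seeded in 0.35% noble agar in DMEM/10% FBS over a 0.7% agar bed. Colonies of at least 50 μm counted after 3 weeks under a dissecting microscope, six replicates per treatment. Three separate experiments.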"}, "[6]": {"test_system": "Osteoblast", "assay": "Effect on annexin A5 gene expression in rat primary osteoblast cells assessed as expression ratio of treated to untreated control by microarray analysis", "format": "functional"}, "[7]": {"test_system": "MC3T3-E1", "assay": "Increase in BMP2 expression in mouse MC3T3-E1 cells expressing pBMP2delta3 mutant at 1 uM after 4 hrs by luciferase method relative to control", "format": "functional, cell-based", "outline": "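MC3T3-E1 cells transfected with BMP-2 promoter–luciferase constructs (full promoter or deletions), treated with 1 μm or vehicle for 4 h; Dual-Luciferase assay; means ± S.D.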"}, "[8]": {"target": "T2, Alkaline phosphatase (Mus musculus) (UniProt Q9EQ79)", "T2 sequence (whole entry)": "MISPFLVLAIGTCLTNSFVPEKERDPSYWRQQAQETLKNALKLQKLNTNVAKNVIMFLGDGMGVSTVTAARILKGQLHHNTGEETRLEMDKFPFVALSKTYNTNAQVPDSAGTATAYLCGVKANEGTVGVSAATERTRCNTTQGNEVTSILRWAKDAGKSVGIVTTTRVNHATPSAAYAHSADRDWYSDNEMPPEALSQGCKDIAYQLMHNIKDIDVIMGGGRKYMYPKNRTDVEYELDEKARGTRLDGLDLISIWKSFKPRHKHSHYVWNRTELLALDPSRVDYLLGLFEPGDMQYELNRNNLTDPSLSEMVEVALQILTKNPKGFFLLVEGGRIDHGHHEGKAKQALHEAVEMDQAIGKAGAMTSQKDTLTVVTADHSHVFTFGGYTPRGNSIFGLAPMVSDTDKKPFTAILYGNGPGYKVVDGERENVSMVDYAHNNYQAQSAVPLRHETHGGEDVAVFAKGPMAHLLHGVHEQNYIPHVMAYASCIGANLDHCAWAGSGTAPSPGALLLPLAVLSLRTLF", "assay": "Increase in ALP activity in mouse MC3T3-E1 cells at 0.1 to 10 uM after 7 days", "format": "cell-based"}, "[9]": {"test_system": "MC3T3-E1", "assay": "Increase in osteocalcin levels in mouse MC3T3-E1 cells at 1 uM after 72 hrs by ELISA", "format": "functional, cell-based", "outline": "(§1)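 Cells treated with 1 μm for 72 h; osteocalcin or osteopontin in culture medium by sandwich ELISA, HRP-streptavidin/TMB, 450 nm; percent change versus untreated control.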"}, "[10]": {"test_system": "MC3T3-E1", "assay": "Increase in osteopontin levels in mouse MC3T3-E1 cells at 1 uM after 72 hrs by ELISA", "format": "functional, cell-based", "outline": "as §1"}, "[11]": {"test_system": "Rattus norvegicus", "assay": "Increase in serum ALP activity in ovariectomized Wistar rat dosed orally after 10 weeks", "format": "functional, organism-based", "outline": "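Female Wistar rats sham-operated or ovariectomized, fed compound orally every 2 days at indicated doses; femur/tibia BMD by DEXA under ketamine (87 mg/kg)/xylazine (13 mg/kg) anesthesia and serum ALP measured 10 weeks after surgery; n = 8/group, means ± S.D.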"}, "[12]": {"test_system": "Osteoblast", "assay": "Inhibition of etoposide-induced apoptosis in rat primary osteoblast cells after 24 hrs by flow cytometry", "format": "functional, cell-based", "outline": "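Cells washed in PBS, held 30 min in 0.5% Triton X-100/PBS/0.05% RNase A, then propidium iodide (50 μg/ml) added and kept on ice 15–30 min. Apoptosis is the hypodiploid fraction below the G0/G1 peak, by flow cytometry. Run in triplicate and repeated on three occasions.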"}, "[13]": {"test_system": "MDA-MB-231", "assay": "Antitumor activity against human MDA-MB-231 cells xenografted in SCID mouse orthotropic model assessed as inhibition of 17beta estradiol-induced tumor formation at 10 mg/kg for 2 days", "format": "functional", "design": "scale not given: the % may be the effect or the level left", "outline": "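Tumor cells were inoculated orthotopically into the mammary fat pad of 6-week-old female SCID mice. […] Tumor volume was calculated as LW2/2. Tumor formation was scored as mice with tumors per total (20 per group), and tumor weight as mean ± S.D. Groups were compared by one-way ANOVA with LSD post-hoc comparisons.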"}, "[14]": {"test_system": "Osteoblast", "assay": "Effect on bone morphogenetic protein 3 gene expression in rat primary osteoblast cells assessed as expression ratio of treated to untreated control by microarray analysis", "format": "functional"}, "[15]": {"test_system": "Osteoblast", "assay": "Effect on bone morphogenetic protein 6 gene expression in rat primary osteoblast cells assessed as expression ratio of treated to untreated control by microarray analysis", "format": "functional"}, "[16]": {"test_system": "Osteoblast", "assay": "Effect on MAD homolog 6 gene expression in rat primary osteoblast cells assessed as expression ratio of treated to untreated control by microarray analysis", "format": "functional"}}, "note": "Activity calls are given as the source filed them. No cut-off for these calls is given here."}
{"smiles": "Oc1ccc(/C=C/c2cc(O)cc(O)c2)cc1", "note": "[RESVERATROL]", "values": [{"measurement": "Ratio", "setting": "[1]", "value": 2.56}, {"measurement": "Activity", "setting": "[2]", "value": "Active"}, {"measurement": "Activity", "setting": "[3]", "value": "Active"}, {"measurement": "Activity", "setting": "[4]", "value": "Active"}, {"measurement": "Activity", "setting": "[5]", "value": "Active"}, {"measurement": "Ratio", "setting": "[6]", "value": 4.02}, {"measurement": "Activity", "setting": "[7]", "value": "inactive"}, {"measurement": "Activity", "setting": "[8]", "value": "Active"}, {"measurement": "Activity", "setting": "[9]", "value": "Active"}, {"measurement": "Activity", "setting": "[10]", "value": "Active"}, {"measurement": "Activity", "setting": "[11]", "value": "Dose-dependent effect"}, {"measurement": "Activity", "setting": "[12]", "value": "Active"}, {"measurement": "Activity", "setting": "[13]", "value": 85, "unit": "%"}, {"measurement": "Ratio", "setting": "[14]", "value": 0.27}, {"measurement": "Ratio", "setting": "[15]", "value": 3.38}, {"measurement": "Ratio", "setting": "[16]", "value": 0.38}]}
